Test results reported in article PMC7913687 (Nucleic Acids Research, 2021).

What was measured:
[1] = tested on: Nc1ncnc2c1ncn2[C@@H]1O[C@H](COP(=O)(O)OP(=O)(O)OP(=O)(O)O)[C@@H](O)[C@H]1O; experiment: purified protein, by the assay type; settings: pH 6.0; 23.0 °C
C[C@@H](O)[C@H](N)C(=O)O = experiment: purified protein, by the assay type; settings: pH 6.0; 23.0 °C
[2] = molecular target: Escherichia coli TsaBD heterodimer, preformed from fluorescently labelled His6-TsaD and unlabelled TsaB (Escherichia coli) (UniProt P05852); experiment: MST
Chain of Escherichia coli TsaBD heterodimer, preformed from fluorescently labelled His6-TsaD and unlabelled TsaB (Escherichia coli) (P05852 whole entry, chain 1 of 2): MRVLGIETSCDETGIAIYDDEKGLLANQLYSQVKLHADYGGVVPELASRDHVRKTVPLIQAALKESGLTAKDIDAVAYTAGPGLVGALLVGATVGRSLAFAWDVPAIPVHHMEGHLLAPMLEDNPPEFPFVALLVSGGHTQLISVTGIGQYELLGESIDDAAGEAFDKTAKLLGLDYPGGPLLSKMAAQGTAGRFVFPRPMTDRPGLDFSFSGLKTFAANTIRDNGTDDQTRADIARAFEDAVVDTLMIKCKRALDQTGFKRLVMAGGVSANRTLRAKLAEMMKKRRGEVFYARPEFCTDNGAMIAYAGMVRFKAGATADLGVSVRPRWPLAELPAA
Chain of Escherichia coli TsaBD heterodimer, preformed from fluorescently labelled His6-TsaD and unlabelled TsaB (Escherichia coli) (P76256 whole entry, chain 2 of 2, further chain): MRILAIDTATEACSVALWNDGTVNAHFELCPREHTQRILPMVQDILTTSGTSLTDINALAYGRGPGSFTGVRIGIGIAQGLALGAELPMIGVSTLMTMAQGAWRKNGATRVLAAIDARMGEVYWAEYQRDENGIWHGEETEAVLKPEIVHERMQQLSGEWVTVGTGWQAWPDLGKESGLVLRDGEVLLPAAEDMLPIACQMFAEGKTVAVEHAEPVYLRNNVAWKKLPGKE

EcTsaBDE complex = settings: read-out: Km for TsaE-catalyzed ATPase activity; cited from earlier work
TsaC = molecular target: T1, TsaC (Escherichia coli, UniProt P45748); experiment: TsaC reaction; assay type: biochemical; settings: named ligand as variable substrate
T1 sequence (P45748 1-190): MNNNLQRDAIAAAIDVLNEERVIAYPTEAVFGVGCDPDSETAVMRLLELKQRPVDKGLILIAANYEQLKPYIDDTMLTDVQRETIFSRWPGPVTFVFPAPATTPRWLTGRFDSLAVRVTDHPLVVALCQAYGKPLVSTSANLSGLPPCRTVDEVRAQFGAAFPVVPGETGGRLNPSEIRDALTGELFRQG
Outline: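 Enzyme, with the other components and any inhibitor, preincubated 2 min at 23°C, then started with ATP. After 1 min at 23°C, injected directly onto C18 HPLC (isocratic 50 mM potassium phosphate pH 6, 1% acetonitrile). TC-AMP read by UV at 260 nm. […], measured near initial rates.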

[3] = tested on: t^6A formation by TsaC, TsaB, TsaD and TsaE; experiment: In vitro HPLC assay for t^6A formation, overall; assay type: biochemical, Escherichia coli; settings: for k cat, overall reaction: named ligand as variable substrate; for Km: read-out: Km, overall reaction, apparent, amino acid as variable substrate
EcTsaBDE = EcTsaBDE (Escherichia coli, UniProt P05852); experiment: Isolated second step of t^6A formation; assay type: biochemical
Chain of EcTsaBDE (P05852 whole entry): as the sequence (P05852 whole entry, chain 1 of 2) above
Chain of EcTsaBDE (P76256 whole entry partner): as the sequence (P76256 whole entry, chain 2 of 2, further chain) above

[4] = molecular target: overall reaction (TsaC, TsaB, TsaD and TsaE) (Escherichia coli, UniProt P05852+P45748); experiment: Inhibition of t6A formation in the full TsaBCDE reaction; assay type: biochemical; settings: read-out: IC50 (μM) Overall reaction
Chain of overall reaction (TsaC, TsaB, TsaD and TsaE) (P76256 whole entry, one chain of several): as the sequence (P76256 whole entry, chain 2 of 2, further chain) above
Chain of overall reaction (TsaC, TsaB, TsaD and TsaE) (P05852 whole entry, one chain of several): as the sequence (P05852 whole entry, chain 1 of 2) above
Outline: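 Full reaction: 50 mM MOPS pH 7.5, 20 mM NaHCO3, 25 mM KCl, 1 mM ATP, L-Thr (0.6 mM per footnote; 1 mM in text), 10 μM unmodified E. coli tRNALys, 1 μM each TsaB/C/D/E. Variable test compound; ATP-started; 23 °C, 5 min; EDTA quench, G-50 desalting, nuclease P1/alkaline phosphatase digest. Isocratic C18 HPLC quantifies t6A at 260 nm. IC50 from near-initial rates.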

[5] = tested on: aspartate and ornithine transcarbamoylases; settings: cited from earlier work

In the case of EcTsaC (Escherichia coli K-12), the Km [1] is reported as 130 ± 10 µM, the kcat [1] is reported as 0.132 ± 0.00333 s⁻¹ and the Km (C[C@@H](O)[C@H](N)C(=O)O) is reported as 1770 ± 260 µM. It also gave a kcat (C[C@@H](O)[C@H](N)C(=O)O) of 0.15 ± 0.00667 s⁻¹.

“Escherichia coli TsaE (from UniProt P0AF67 1-153) (enzyme; other documents disagree on this pair)” showed a Kd [2] of 2.2 µM.

In the case of `Nc1ncnc2c1ncn2[C@@H]1O[C@H](COP(=O)(O)OP(=O)(O)OP(=O)(O)O)[C@@H](O)[C@H]1O` [ATP], the Km (EcTsaBDE complex) is given as 640 µM, the “K m, TsaC reaction” value (TsaC) is given as 130 ± 10 µM and the “k cat, TsaC reaction” value (TsaC) is given as 0.132 ± 0.0033 s⁻¹. For the same compound, the “reduction in the Vmax (substrate inhibition)” value ([3]; at 5 mM ATP) was 50%, the “reduction in the Vmax (substrate inhibition)” value ([3]; at 10 mM ATP) was 90% and the “Kis (substrate inhibition), overall reaction” value ([3]; calculated for observed substrate inhibition, fit to Equation 3) was 2200 µM. The “k cat, overall reaction” value [3] was 0.00667 ± 0.0067 s⁻¹, the “fold lower turnover of t^6A formation than ATPase activity” value (EcTsaBDE) was ~80 fold and the “fold lower Km for t^6A second step than Km for ATPase activity” value (EcTsaBDE; 14 μM vs 0.64 mM) was 40 fold. The “Kis, second step with TC-AMP as substrate” value (EcTsaBDE; TC-AMP 10 μM, fit to Equation 3) was 1.8 mM, the “Kis (substrate inhibition), TsaBDE reaction” value (EcTsaBDE; TC-AMP 10 μM, calculated for observed substrate inhibition) was 1800 µM and the “k cat, TsaBDE reaction” value (EcTsaBDE; named ligand as variable substrate) was 0.002 ± 0.0017 s⁻¹.

Work on `Nc1ncnc2c1ncn2[C@@H]1O[C@H](COP(=O)(O)O)[C@@H](O)[C@H]1O` [5′-AMP, adenosine 5'-monophosphate] yielded an IC50 [4] of 113 ± 10 µM.

For `Nc1ncnc2c1ncn2[C@@H]1O[C@H](COP(=O)(O)OC(=O)N[C@@H](CO)C(=O)O)[C@@H](O)[C@H]1O` [SC-AMP, serine analog of TC-AMP (L-serylcarbamoyl-adenylate)], the IC50 [4] was 9.3 ± 1.2 µM.

`CCC(O)[C@H](N)C(=O)O` (mixture of isomers) [hNV, (±)-3-hydroxynorvaline] gave a Km [3] of 500 µM.

For `NC(=O)OP(=O)(O)O` [CP, carbamoyl phosphate], the Km [5] is listed as 4 to 10 µM.

With `C[C@@H](O)[C@H](N)C(=O)O` [L-Thr, L-threonine] the “K m, TsaC reaction” value (TsaC) was 1770 ± 260 µM, the “k cat, TsaC reaction” value (TsaC) was 0.15 ± 0.0067 s⁻¹ and the “k cat, overall reaction” value [3] was 0.007 ± 0.00033 s⁻¹. It also gave a Km [3] of 590 ± 90 µM.

For `Nc1ncnc2c1ncn2[C@@H]1O[C@H](COP(=O)(O)OP(=O)(O)O)[C@@H](O)[C@H]1O` [5′-ADP, adenosine 5'-diphosphate], the IC50 [4] was 160 ± 20 µM.
